Drawing on ChEMBL document CHEMBL1148970, “New acylated iridoid glucosides from Vitex altissima” (J Nat Prod, 2004), this text covers Activity, IC50 and inhibition in vivo for eleven compounds.

Structures are written as SMILES. Calls of active or inactive are those of the source. The calls are words filed in the database; no cut-off is given here.

Assay [1] has as its target T1, Polyunsaturated fatty acid 5-lipoxygenase (Homo sapiens) (UniProt P09917).
T1 sequence (whole entry): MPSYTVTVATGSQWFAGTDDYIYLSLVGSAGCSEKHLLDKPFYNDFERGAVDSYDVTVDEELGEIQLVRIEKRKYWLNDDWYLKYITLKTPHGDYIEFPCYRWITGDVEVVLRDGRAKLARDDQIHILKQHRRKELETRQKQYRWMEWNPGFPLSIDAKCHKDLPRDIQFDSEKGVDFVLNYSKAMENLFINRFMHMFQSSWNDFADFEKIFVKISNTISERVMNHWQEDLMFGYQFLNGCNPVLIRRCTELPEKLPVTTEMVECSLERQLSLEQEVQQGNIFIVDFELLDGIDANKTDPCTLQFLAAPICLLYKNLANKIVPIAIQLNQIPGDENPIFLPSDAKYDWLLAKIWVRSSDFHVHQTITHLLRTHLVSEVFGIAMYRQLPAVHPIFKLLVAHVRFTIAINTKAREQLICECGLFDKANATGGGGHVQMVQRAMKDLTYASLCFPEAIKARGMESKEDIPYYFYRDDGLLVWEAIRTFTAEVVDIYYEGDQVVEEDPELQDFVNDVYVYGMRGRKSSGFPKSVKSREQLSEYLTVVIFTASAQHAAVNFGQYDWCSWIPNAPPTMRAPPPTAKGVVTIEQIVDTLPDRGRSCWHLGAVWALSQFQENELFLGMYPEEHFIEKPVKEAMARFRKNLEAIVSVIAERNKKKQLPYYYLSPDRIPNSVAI
Kind of assay: Inhibition of 5-lipoxygenase activity at 1000 uM by ferric-xylenol orange peroxide assay relative to control. The essentials: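 Modified ferric-xylenol orange peroxide assay. 5-Lipoxygenase with test substance and linoleic acid (80 mM) in 50 mM phosphate pH 6.3 was incubated 5 min. Ferric-xylenol orange reagent in perchloric acid was then added and A585 read 2 min later. Percent inhibition is relative to the control. Triplicates averaged.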

For assay [2], the system named is Radical scavenging activity. Kind of assay: Antioxidant activity assessed as DPPH free radical scavenging activity. Type of assay: functional. The essentials:
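DPPH was used as a […] methanolic solution and mixed with a range of test concentrations. Mixtures stood in the dark for 50 min, then absorbance at 517 nm was read against a blank. Run in triplicate and averaged.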

Assay [3] in a line: Antioxidant activity assessed as superoxide radical scavenging activity by NBT method. The assay is classed as functional. The essentials: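 Riboflavin-photogenerated superoxide was detected by NBT reduction (McCord–Fridovich). The mixture held EDTA 6.0 µM, NaCN 3 µg, riboflavin 2 µM, NBT 50 µM and test substance in methanol, in 58 mM phosphate pH 7.8, 3 mL final. A560 was read before and after illumination. IC50 was taken from the plot of concentration in µM against % inhibition.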

Assay [4] has as its system Rattus norvegicus. Kind of assay: Antiinflammatory activity against carrageenan-induced paw edema in Wistar rat at 25 mg/kg, po administered 1 hr before inflammation induction measured after 3 hrs of carrageenan challenge relative to control. The assay is classed as functional. Summed up: (§1)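 Wistar rats of either sex, 180-220 g, groups of six. Test material suspended in 1% Tween-80 and given orally 1 h before 0.1 mL of 1% w/v carrageenan in saline was injected subplantar into the left hind paw. Vehicle controls received 1% Tween-80 at 10 mL/kg. Paw volume was read by plethysmometer at 0 and 3 h. Percent inhibition compares mean edema volume with the control group.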

Assay [5] concerns Rattus norvegicus. Kind of assay: Antiinflammatory activity against carrageenan-induced paw edema in Wistar rat at 200 mg/kg, po administered 1 hr before inflammation induction measured after 3 hrs of carrageenan challenge relative to control. Type of assay: functional. The essentials:
as §1

With `C[C@H]1[C@H]2[C@H](O[C@@H]3O[C@H](COC(=O)/C=C/c4ccc(O)c(O)c4)[C@@H](O)[C@H](O)[C@H]3OC(=O)c3ccc(O)cc3)OC=C(C(=O)O)[C@H]2C[C@@H]1O`, the outcome in assay [1] was inactive. Moreover, the IC50 was determined as 11.4 µM in assay [2] and 31.9 µM in assay [3].
Take `O=C(OCC1=C[C@@H](O)[C@@H]2C=CO[C@@H](O[C@@H]3O[C@H](CO)[C@@H](O)[C@H](O)[C@H]3O)[C@H]12)c1ccc(O)cc1`: the result in assay [1] was inactive.
Same read-out and setting: for `C=C1[C@H]2[C@H](O[C@@H]3O[C@H](CO)[C@@H](O)[C@H](O)[C@H]3OC(=O)c3ccc(O)cc3)OC=C(C(=O)O)[C@H]2C[C@@H]1O` the value was “inactive”.
For the compound `O=C([O-])Cc1ccccc1Nc1c(Cl)cccc1Cl.[Na+]` [DICLOFENAC SODIUM], in the assay with Rattus norvegicus [4], the Activity is 62%.
Take `C=C1[C@H]2[C@H](O[C@@H]3O[C@H](COC(=O)/C=C/c4ccc(O)c(O)c4)[C@@H](O)[C@H](O)[C@H]3OC(=O)c3ccc(O)cc3)OC=C(C(=O)O)[C@H]2C[C@@H]1O`: the outcome in assay [1] was inactive. In addition, the figures for the IC50 in assay [2] and in assay [3] were 10.9 µM and 32 µM, respectively.
As for `Cc1cc(C(C)(C)C)c(O)c(C(C)(C)C)c1` [BUTYLATED HYDROXYTOLUENE], the IC50 stood at 19 µM in assay [2] and 381 µM in assay [3].
Consider `COc1ccc(O)c(C(C)(C)C)c1.COc1ccc(O)cc1C(C)(C)C` [BUTYLATED HYDROXYANISOLE], for which the IC50 came to 18 µM in assay [2] and 966 µM in assay [3].
For the compound `COc1cc(/C=C/C(=O)OC[C@H]2O[C@@H](O[C@@H]3OC=C(C(=O)O)[C@H]4CC[C@](C)(O)[C@@H]34)[C@H](OC(=O)c3ccc(O)cc3)[C@@H](O)[C@@H]2O)ccc1O`, the result in assay [1] was inactive. Besides, in the assay with Rattus norvegicus [5], the inhibition in vivo at 200 mg/kg amounted to 20%.
As to `C[C@H]1[C@H]2[C@H](O[C@@H]3O[C@H](CO)[C@@H](O)[C@H](O)[C@H]3OC(=O)c3ccc(O)cc3)OC=C(C(=O)O)[C@H]2C[C@@H]1O`, in assay [1], the outcome was inactive.
Same read-out and setting: for `C[C@]1(O)CC[C@@H]2C(C(=O)O)=CO[C@@H](O[C@@H]3O[C@H](CO)[C@@H](O)[C@H](O)[C@H]3OC(=O)c3ccc(O)cc3)[C@@H]21` the value was “inactive”.
Take `C[C@]1(O)CC[C@@H]2C(C(=O)O)=CO[C@@H](O[C@@H]3O[C@H](COC(=O)/C=C/c4ccc(O)c(O)c4)[C@@H](O)[C@H](O)[C@H]3OC(=O)c3ccc(O)cc3)[C@@H]21`: the outcome in assay [1] was inactive. Besides, the 50% inhibitory concentration (IC50) was 15.2 µM in assay [2] and 24.3 µM in assay [3].
